Measured values from publication PMC9398498 (Gastric Cancer, 2022).
Counter-ions that a name gives are not always drawn. Like-named read-outs stand apart in the source and are kept apart here.

Experiments:
[1] = system: GISTs; details: cited from earlier work
[2] = system: GIST-T1 and GIST-T1/IMR cells; test: Longitudinal migration through uncoated Matrigel; format: cell-based; details: both cell lines
Outline: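 Parental and resistant GIST-T1 cells were grown in RPMI 1640 with 15% FBS at 37 °C, 5% CO2. Vertical migration was scored as the number of cells passing through uncoated Matrigel.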

[3] = system: GIST-T1 cells; test: Cell cycle analysis, GIST-T1; format: cell-based; details: P < 0.01
[4] = cited from earlier work
[5] = system: GIST-T1 and GIST-T1/IMR cells; test: Plate colony formation experiment; format: cell-based; details: P < 0.01
[6] = Therapeutic drug monitoring; format: in vivo, human; details: 400 mg/qd; for concentration at 22 h: both, human, plasma, oral, Plasma concentration
Outline: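 Patients on oral drug 400 mg once daily for over 1 month (steady state) took the dose at about 12:00. Peripheral venous blood was drawn about 10:00 next morning into anticoagulant tubes and centrifuged at 5000 rpm for 5 min. Plasma was stored at −20 °C, protein-precipitated, centrifuged and injected directly for 2D-LC-UV quantitation.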

[7] = system: GIST-T1 and GIST-T1/IMR cells; test: Cell apoptosis analysis; format: cell-based
[8] = system: GIST-T1 and GIST-T1/IMR cells; test: Transwell chamber invasion assay; format: cell-based; details: DMS pretreatment and then IM treatment, within 48 h
Outline: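 Parental and resistant GIST-T1 cells in RPMI 1640 with 15% FBS (37 °C, 5% CO2) were tested in a transwell chamber. Invasion within 48 h was counted as transmembrane cells.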

[9] = system: GIST-T1 and GIST-T1/IMR cells; test: Cell scratch assay; format: cell-based; details: DMS (10 µM, 5 h) pretreatment then IM (20 µM) vs only IM treatment, P < 0.01
[10] = system: GIST-T1/IMR cells; test: Cell cycle analysis, GIST-T1/IMR; format: cell-based; details: DMS with IM vs only IM, P < 0.01
[11] = system: S1P, SPK1 and ABCC1 protein expression; test: Western blot of SPK1/S1P proteins; format: cell-based; details: after DMS blockage for 5 h
Outline: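 Lysates of parental and resistant GIST-T1 cells were probed with rabbit polyclonal anti-S1P, anti-SPK1 and anti-β-actin antibodies, plus anti-ABCC1. Bands were visualised by enhanced chemiluminescence.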

[12] = system: SPK1; details: SPK1 compared to SPK2; cited from earlier work

For `CCn1c(=O)c(-c2cc(NC(=O)Nc3ccccc3)c(F)cc2Br)cc2cnc(NC)cc21` [ripretinib], the “median PFS” value ([1]; phase III trial) is listed as 6.3 months and the objective response rate ([1]; phase III trial) is listed as 9%.

For `CCN(CC)CCNC(=O)c1c(C)[nH]c(/C=C2\C(=O)Nc3ccc(F)cc32)c1C` [sunitinib], the “median PFS” value ([1]; use after IM resistance) is given as 9.9 months and the objective response rate ([1]; use after IM resistance) is given as 5.5%.

For `CNC(=O)c1cc(Oc2ccc(NC(=O)Nc3ccc(Cl)c(C(F)(F)F)c3)c(F)c2)ccn1` [regorafenib], the “median PFS” value ([1]; use after sunitinib resistance) is given as 4.8 months and the objective response rate ([1]; use after sunitinib resistance) is given as 5.5%.

In the case of `Cc1ccc(NC(=O)c2ccc(CN3CCN(C)CC3)cc2)cc1Nc1nccc(-c2cccnc2)n1` [IM, Imatinib mesylate], the longitudinal migration capacity ([2]; 20 μM of IM for 48 h, P < 0.01) is given as “decreased significantly”, the “proportion of G0/G1 phase” value ([3]; exposed to IM vs control) is given as “higher proportion” and the “GISTs patients developing secondary drug resistance” value ([1]; after 1–3 years of IM treatment) is given as roughly 85%. The “pH at which IM tablets dissolve rapidly” value [4] was no more than 5.5, the “number of colony formation” value ([5]; IM intervention vs control) was “significantly less than the control group” and the “difference between the highest and lowest IM concentration” value ([6]; 29 patients) was “more than 12 fold”. It also gave a concentration at 22 h ([6]; OCT1 1022C > T (rs 2282143) CC, n=22) of 1510 ± 842 ng/mL, a concentration at 22 h ([6]; OCT1 1022C > T (rs 2282143) TC, n=7) of 1750 ± 1090 ng/mL and a concentration at 22 h ([6]; OCT1 1222 A > G (rs628031) AA, n=1) of 300 ng/mL. It also gave a concentration at 22 h ([6]; OCT1 1222 A > G (rs628031) AG, n=10) of 1820 ± 1010 ng/mL, a concentration at 22 h ([6]; OCT1 1222 A > G (rs628031) GG, n=18) of 1500 ± 798 ng/mL and a concentration at 22 h ([6]; OCT1 1386C > A (rs 622342) AA, n=24) of 1580 ± 801 ng/mL. The concentration at 22 h ([6]; OCT1 1386C > A (rs 622342) AC, n=5) was 1490 ± 1380 ng/mL, the concentration at 22 h ([6]; OCT1 1795G > A (rs6935207) AA, n=8) was 961 ± 401 ng/mL and the concentration at 22 h ([6]; OCT1 1795G > A (rs6935207) AG, n=13) was 1860 ± 978 ng/mL. The concentration at 22 h ([6]; OCT1 1795G > A (rs6935207) GG, n=8) was 1700 ± 890 ng/mL and the apoptosis rate ([7]; GIST-T1 cells treated with IM alone vs control, P < 0.01) was “higher than that of the control group”.

In the case of `CCCCCCCCCCCCC/C=C/[C@@H](O)[C@H](CO)N(C)C` [DMS, N,N-dimethylsphingosine], the “ability of longitudinal migration” value ([2]; DMS pretreatment with IM) is reported as “further block”, the “proportion of G0/G1 phase” value ([3]; GIST-T1, DMS with IM vs only IM) is reported as “significantly lower” and the “number of transmembrane cells” value [8] is reported as “further reduced dramatically”. For the same compound, the scratch healing rate [9] was “significantly decreased”, the Colony formation ability ([5]; DMS pretreatment vs IM intervention's group) was “further reduced” and the “proportion of G0/G1 phase” value [10] was “significantly lower”. The apoptosis rate ([7]; after DMS interference vs cells without DMS treatment) was “significantly higher”, the “protein levels of S1P, ABCC1 and SPK1” value [11] was “decreased” and the “inhibitory activity on sphingosine kinases” value [12] was “high inhibitory activity on SPK1 compared to SPK2”.
